E-sel inducer: E-selectin induction on HUVECs; P16581; HUVEC E-selectin immunofluorescence imaging; normalized: neutral wells 0, TNF-alpha wells 100; activation, % at 7.58 µM; hit rate 0.37% among 260,000; AID 686992;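 active = mean E-selectin-positive cell signal at least 10% of the positive control, reached in at least 60% of replicates, without over 20% cell loss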
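Test system: HUVEC | Signal: Immunofluorescence imaging | Read-out: Percent E-selectin-positive cells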
ERAP1 HTS inh: blocks human ERAP1 aminopeptidase activity | Q9NZ08 | recombinant ERAP1, Leu-AMC fluorescence, 60 min | inhibition, % at 10.7 µM | hit rate 0.15% among 340,000 | AID 652197;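 active = mean replicate inhibition of at least 30%, or all replicates individually reaching that 30% level; inactive = mean below 30% and not every replicate reaching it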
DENV2 CPE rescue: inhibitors of DENV2 cytopathic effect. DENV2-infected cells, cytopathic effect rescue, plate reader. AID 651640. CPE inhibition, % at 9.99 µM. hit rate 1.7% among 350,000; in the data active = CPE inhibition above about 20%, passing the limit was not always enough; tested in BHK-21 cells
F508del corr: correctors of CFTR F508del function in bronchial epithelial cells. CFBE cells, YFP halide quenching; stimulated with forskolin plus potentiator P3; % fluorescence drop versus neutral controls. activity (quench increase), % at 7.58 µM. hit rate 0.36% among 350,000. AID 720511;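 active = mean added fluorescence quench of at least 8% versus neutral control, with both replicates also reaching 8%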;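 note: cells transiently co-express mutant CFTR-F508del with the halide-sensitive YFP; corrector assay measuring rescue of mutant channel to the surface after 24 h compound exposure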
FGF22 binding: shifts melting point of recombinant human FGF22; recombinant FGF22 thermal shift, SYPRO orange fluorescence; percent of sucrose octasulfate shift, DMSO zero; Q9HCT0; hit rate 1.5% among 340,000; AID 651658; activity (Tm shift, normalised), % at 9.99 µM;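 active = mean Tm shift, scaled 0 neutral to 100 positive control, at about 1.3% or above, every replicate too, limit read from the data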
Hits are given with their value. An excerpt weighted towards active compounds, which were near 3.7% of everything screened.

CC(C)NC(=O)Nc1ccc2c(c1)C(=O)N([C@H](C)CO)C[C@@H](C)[C@@H](CN(C)C(=O)NC1CCCCC1)OCCCC[C@@H](C)O2 was read as E-sel inducer inactive and F508del corr inactive.
For C=CCn1c(SCC(=O)NC(N)=O)nnc1-c1cc2c(s1)CCC(CC)C2 (stereo not drawn) the results were ERAP1 HTS inh inactive, DENV2 CPE rescue 21 and FGF22 binding inactive.
COCCNc1nc(Cl)c(C#N)s1 was read as E-sel inducer inactive, ERAP1 HTS inh inactive, DENV2 CPE rescue inactive, F508del corr inactive and FGF22 binding inactive.
For COCC(=O)Nc1ccc2c(c1)[C@H]1C[C@@H](CC(=O)NCc3ccccc3OC)O[C@@H](CO)[C@H]1O2 the results were E-sel inducer inactive, ERAP1 HTS inh inactive, DENV2 CPE rescue inactive, F508del corr inactive and FGF22 binding inactive.
For COc1ccc(NC(=O)N(C)C[C@@H]2OCCCC[C@@H](C)Oc3ccc(NC(=O)c4ccncc4)cc3C(=O)N([C@H](C)CO)C[C@H]2C)cc1 the results were E-sel inducer inactive, DENV2 CPE rescue 20, F508del corr inactive and FGF22 binding inactive.
CC(=O)NS(=O)(=O)c1ccc(N=NN2CCCCC2)cc1 was read as E-sel inducer inactive, ERAP1 HTS inh inactive, DENV2 CPE rescue inactive and FGF22 binding inactive.
For O=C(C[C@H]1C[C@@H]2c3cc(NC(=O)C4CCC4)ccc3O[C@@H]2[C@H](CO)O1)NCC(F)(F)F the results were E-sel inducer inactive, ERAP1 HTS inh inactive, DENV2 CPE rescue inactive, F508del corr inactive and FGF22 binding inactive.
For c1ccc(-c2cn(C[C@H]3CC[C@@H]([C@@H]4CC[C@H](Cn5cc(-c6ccccc6)nn5)O4)O3)nn2)cc1 the results were E-sel inducer inactive, ERAP1 HTS inh inactive, DENV2 CPE rescue 33.9, F508del corr inactive and FGF22 binding inactive.
Screening Cc1noc(C)c1NC(=O)N(C)C[C@H]1Oc2ccc(N(C)C)cc2C(=O)N([C@@H](C)CO)C[C@H]1C returned E-sel inducer inactive, ERAP1 HTS inh inactive, DENV2 CPE rescue 21, F508del corr inactive and FGF22 binding inactive.
C[C@@H]1CN([C@H](C)CO)C(=O)c2cc(NS(C)(=O)=O)ccc2O[C@@H](C)CCCCO[C@@H]1CN(C)S(=O)(=O)c1ccc(F)cc1 was read as E-sel inducer inactive, ERAP1 HTS inh inactive, DENV2 CPE rescue inactive, F508del corr inactive and FGF22 binding inactive.
`C[C@H](CO)N1C[C@H](C)[C@H](CN(C)Cc2ccc(C(F)(F)F)cc2)Oc2ccc(NC(=O)Cc3cn(C)c4ccccc34)cc2CC1=O` gave E-sel inducer 228.3, ERAP1 HTS inh inactive, DENV2 CPE rescue inactive, F508del corr inactive and FGF22 binding inactive.
C[C@@H]1CN([C@@H](C)CO)C(=O)c2cc(NC(=O)Nc3ccc(C(F)(F)F)cc3)ccc2O[C@@H](C)CCCCO[C@@H]1CN(C)C(=O)NC1CCCCC1 was read as E-sel inducer inactive, ERAP1 HTS inh inactive, DENV2 CPE rescue 60, F508del corr inactive and FGF22 binding inactive.
CC(=O)c1c(C)[nH]c(C(=O)Nc2cc(F)ccc2C)c1C was read as ERAP1 HTS inh inactive, DENV2 CPE rescue inactive, F508del corr inactive and FGF22 binding 43.1.
Cc1ccc(Cl)cc1N1CCN(CC(O)COC(C)C)CC1 (stereo not drawn) was read as ERAP1 HTS inh inactive, DENV2 CPE rescue 33, F508del corr inactive and FGF22 binding inactive.
For CCc1ccccc1NC(=O)CN1CCN(C(=O)CN2C(=O)NC3(CCCCC3C)C2=O)CC1 (stereo not drawn) the results were ERAP1 HTS inh inactive, DENV2 CPE rescue inactive, F508del corr inactive and FGF22 binding inactive.
Screening Cc1nnsc1C(=O)N1CCCC(Nc2ccc(F)c(F)c2)C1 (stereo not drawn) returned E-sel inducer inactive, ERAP1 HTS inh inactive, DENV2 CPE rescue inactive, F508del corr inactive and FGF22 binding 57.
`CCCCN1C=C(C(C)=O)C(=O)CC1` gave E-sel inducer inactive, ERAP1 HTS inh inactive, DENV2 CPE rescue 46.8, F508del corr inactive and FGF22 binding inactive.
`COc1ccc2c3c([nH]c2c1)[C@H](CO)N(Cc1ccccc1)CC31CCN(CC2CC2)CC1` gave E-sel inducer inactive, ERAP1 HTS inh inactive, DENV2 CPE rescue inactive, F508del corr inactive and FGF22 binding inactive.
C[C@@H]1CN([C@@H](C)CO)C(=O)c2cc(NC(=O)Cn3cnnn3)ccc2O[C@H]1CN(C)Cc1ccc(Oc2ccccc2)cc1 was read as E-sel inducer 48, ERAP1 HTS inh inactive, DENV2 CPE rescue inactive, F508del corr inactive and FGF22 binding inactive.

Source: PubChem
